Publication PMC5806153 (The Journal of pediatrics, 2018)
“And” between values parts separate entries of the source, which are not always exact repeats. Identical values can stand only once. Like-named read-outs stand apart in the source and are kept apart here.

Experiments:
[1] = assay type: in vivo, human; conditions: for half-life / Cmax / AUC(0-t) / AUC(0-inf): human, plasma; for AUC(0-t): Uncorrected AUC0-last; for AUC(0-t) / AUC(0-inf) / % AUC0-∞ extrapolated from AUC0-last / AUC0-∞ corrected for TBW-normalized dose / CL/F normalized to TBW / Cmax corrected for LBW-normalized dose / Cmax corrected for TBW-normalized dose / Vd/F normalized to TBW: mean ± SD; for AUC(0-inf): Uncorrected AUC0-∞; for tlag: median (range)
Summary of the method: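 Fasted obese children 6–17 y, CYP2C19-genotyped (*2, *3, *4, *17; classed EM/IM/PM), received a single oral dose of ~1.2 mg/kg LBW. Catheter blood was drawn predose, half-hourly 0.5–4 h, and at 6 and 8 h, plus 12 h for PMs. Parent and sulfone metabolite were measured by validated LC-MS/MS in duplicate, using the mean. Noncompartmental analysis: λz from ≥3 terminal points, linear trapezoidal AUC, AUCinf = AUClast + CT/λz; Cmax and AUC corrected to 1 mg/kg TBW or LBW dose.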

[2] = historical nonobese peers, mean ± SD, ref Ward et al.[22], cited from earlier work
Safety and tolerability = assay type: in vivo, human
[3] = both, oral, obese, age 6–11 y (n = 18)
[4] = both, oral, obese, age 12–17 y (n = 21)
[5] = non-PMs, Morbidly obese (BMI >99%), mean (SD)
[6] = non-PMs, obesity status Obese (BMI ≥95%), mean (SD)
[7] = obese non-PMs, ALT High (>Q3), mean (SD)
[8] = obese non-PMs, ALT Low (<Q1), mean (SD)
[9] = obese non-PMs, AST High (>Q3), mean (SD)
[10] = obese non-PMs, AST Low (<Q1), mean (SD)
[11] = obese non-PMs, Female, mean (SD)
[12] = obese non-PMs, Waist:hip ratio High (>Q3), mean (SD)
[13] = obese non-PMs, Waist:hip ratio Low (<Q1), mean (SD)
[14] = obese, 2C19 genotype EM, mean (SD)
[15] = obese, 2C19 genotype IM, mean (SD)
[16] = obese, age 6–11 y, non-PMs, mean, SD

half-life ([1]; both, im, t1/2, obese, 2C19 genotype IM, mean (SD)): 63 min
Cmax ([1]; both, oral): 4100 ± 1180 ng/mL
AUC(0-t) [1, 3]: 6170 ± 2170 ng·h/mL
AUC(0-t) [1, 4]: 7470 ± 2800 ng·h/mL
AUC(0-inf) [1, 3]: 6260 ± 2260 ng·h/mL
AUC(0-inf) [1, 4]: 7690 ± 3450 ng·h/mL
half-life ([1]; both, oral, t1/2, non-PMs, Morbidly obese (BMI >99%), mean (SD)): 61.8 min
half-life ([1]; both, oral, t1/2, non-PMs, obesity status Obese (BMI ≥95%), mean (SD)): 58.2 min
half-life ([1]; both, oral, t1/2, obese, 2C19 genotype EM, mean (SD)): 57 min
half-life ([1]; both, oral, t1/2, obese, age 12–17 y, mean, SD): 64.8 ± 15.6 min
Cmax ([1]; both, po): 4270 ± 1430 ng/mL
half-life ([1]; female, oral, t1/2, obese non-PMs, mean (SD)): 61.8 min
half-life ([1]; male, oral, t1/2, obese non-PMs, mean (SD)): 57 min
AUC0-∞ corrected for LBW-normalized dose [1, 5]: 6.17 (1.89) mcg*h/mL/1 mg/kg LBW
CL/F normalized by LBW [1, 5]: 0.18 (0.06) L/h/kg LBW
Vd/F normalized by LBW [1, 5]: 0.25 (0.05) L/kg LBW
AUC0-∞ corrected for LBW-normalized dose [1, 6]: 6.36 (2.97) mcg*h/mL/1 mg/kg LBW
CL/F normalized by LBW [1, 6]: 0.20 (0.11) L/h/kg LBW
Vd/F normalized by LBW [1, 6]: 0.25 (0.09) L/kg LBW
Vd/F normalized by LBW ([1]; obese non-PMs, Female (n = 18), mean (SD)): 0.28 (0.08) L/kg LBW
Vd/F normalized by LBW ([1]; obese non-PMs, Female (n = 18), mean (SD), listed as Pantoprazole): 0.28 [0.08] L/kg LBW
AUC0-∞ corrected for LBW-normalized dose [1, 11]: 6.03 (3.20) mcg*h/mL/1 mg/kg LBW
CL/F normalized by LBW [1, 11]: 0.21 (0.11) L/h/kg LBW
Vd/F normalized by LBW ([1]; obese non-PMs, Male (n = 17), mean (SD)): 0.22 (0.06) L/kg LBW
Vd/F normalized by LBW ([1]; obese non-PMs, Male (n = 17), mean (SD), listed as Pantoprazole): 0.22 [0.06] L/kg LBW
AUC0-∞ corrected for LBW-normalized dose ([1]; obese non-PMs, Male, mean (SD)): 6.57 (1.88) mcg*h/mL/1 mg/kg LBW
CL/F normalized by LBW ([1]; obese non-PMs, Male, mean (SD)): 0.17 (0.06) L/h/kg LBW
AUC0-∞ corrected for LBW-normalized dose [1, 12]: 6.63 (3.57) mcg*h/mL/1 mg/kg LBW
CL/F normalized by LBW [1, 12]: 0.20 (0.13) L/h/kg LBW
Vd/F normalized by LBW [1, 12]: 0.24 (0.09) L/kg LBW
AUC0-∞ corrected for LBW-normalized dose [1, 13]: 5.76 (2.31) mcg*h/mL/1 mg/kg LBW
CL/F normalized by LBW [1, 13]: 0.20 (0.09) L/h/kg LBW
Vd/F normalized by LBW [1, 13]: 0.28 (0.08) L/kg LBW
AUC0-∞ corrected for LBW-normalized dose [1, 14]: 5.09 (1.81) mcg*h/mL/1 mg/kg LBW
CL/F normalized by LBW [1, 14]: 0.23 (0.10) L/h/kg LBW
Vd/F normalized by LBW [1, 14]: 0.29 (0.07) L/kg LBW
AUC0-∞ corrected for LBW-normalized dose [1, 15]: 7.90 (2.72) mcg*h/mL/1 mg/kg LBW
CL/F normalized by LBW [1, 15]: 0.14 (0.05) L/h/kg LBW
Vd/F normalized by LBW [1, 15]: 0.20 (0.04) L/kg LBW
tlag ([1]; obese, age 6–11 y (n = 18), single oral dose): 1.5 (1.0–3) h
% AUC0-∞ extrapolated from AUC0-last ([1]; obese, age 6–11 y (n = 18)): 1.2 ± 1.6%
AUC0-∞ corrected for TBW-normalized dose ([1]; obese, age 6–11 y (n = 18)): 8.87 ± 4.00 mcg*h/mL/1 mg/kg TBW
CL/F normalized to TBW ([1]; obese, age 6–11 y (n = 18)): 0.14 ± 0.07 L/h/kg TBW
Cmax corrected for LBW-normalized dose ([1]; obese, age 6–11 y (n = 18)): 3.87 ± 1.39 mcg/mL/1 mg/kg LBW
Cmax corrected for TBW-normalized dose ([1]; obese, age 6–11 y (n = 18)): 5.99 ± 2.13 mcg/mL/1 mg/kg TBW
Vd/F normalized to TBW ([1]; obese, age 6–11 y (n = 18)): 0.16 ± 0.05 L/kg TBW
% AUC0-∞ extrapolated from AUC0-last ([1]; obese, age 12–17 y (n = 21)): 2.5 ± 3.3%
AUC0-∞ corrected for TBW-normalized dose ([1]; obese, age 12–17 y (n = 21)): 11.56 ± 4.81 mcg*h/mL/1 mg/kg TBW
CL/F normalized to TBW ([1]; obese, age 12–17 y (n = 21)): 0.10 ± 0.04 L/h/kg TBW
Cmax corrected for LBW-normalized dose ([1]; obese, age 12–17 y (n = 21)): 3.7 ± 0.99 mcg/mL/1 mg/kg LBW
Cmax corrected for TBW-normalized dose ([1]; obese, age 12–17 y (n = 21)): 6.23 ± 1.73 mcg/mL/1 mg/kg TBW
Vd/F normalized to TBW ([1]; obese, age 12–17 y (n = 21)): 0.14 ± 0.04 L/kg TBW
tlag ([1]; obese, age 12–17 y (n = 21)): 2.0 (1.0–8.0) h
AUC0-∞, PM relative to all the non-PMs ([1]; only CYP2C19 PM vs non-PMs, higher): greater than 2 fold
SMILES: COc1ccnc(C[S+]([O-])c2nc3ccc(OC(F)F)cc3[nH]2)c1OC (stereo not drawn) [pantoprazole]
half-life ([1]; both, oral, t1/2, obese non-PMs, ALT High (>Q3), mean (SD)): 57.6 min
half-life ([1]; both, oral, t1/2, obese non-PMs, ALT Low (<Q1), mean (SD)): 58.2 min
half-life ([1]; both, oral, t1/2, obese non-PMs, AST High (>Q3), mean (SD)): 51 min
half-life ([1]; both, oral, t1/2, obese non-PMs, AST Low (<Q1), mean (SD)): 63.6 min
AUC0-∞ corrected for LBW-normalized dose [1, 7]: 6.12 (2.08) mcg*h/mL/1 mg/kg LBW
CL/F normalized by LBW [1, 7]: 0.18 (0.07) L/h/kg LBW
Vd/F normalized by LBW [1, 7]: 0.25 (0.09) L/kg LBW
AUC0-∞ corrected for LBW-normalized dose [1, 8]: 5.75 (1.97) mcg*h/mL/1 mg/kg LBW
CL/F normalized by LBW [1, 8]: 0.19 (0.06) L/h/kg LBW
Vd/F normalized by LBW [1, 8]: 0.25 (0.04) L/kg LBW
AUC0-∞ corrected for LBW-normalized dose [1, 9]: 5.66 (1.40) mcg*h/mL/1 mg/kg LBW
CL/F normalized by LBW [1, 9]: 0.19 (0.06) L/h/kg LBW
Vd/F normalized by LBW [1, 9]: 0.23 (0.05) L/kg LBW
AUC0-∞ corrected for LBW-normalized dose [1, 10]: 6.04 (1.97) mcg*h/mL/1 mg/kg LBW
CL/F normalized by LBW [1, 10]: 0.19 (0.09) L/h/kg LBW
Vd/F normalized by LBW [1, 10]: 0.27 (0.06) L/kg LBW
AUC0-∞ corrected for LBW-normalized dose [1, 16]: 5.73 ± 2.48 mcg*h/mL/1 mg/kg LBW and 5.73 (2.48) mcg*h/mL/1 mg/kg LBW
CL/F normalized to LBW [1, 16]: 0.21 ± 0.11 L/h/kg LBW and 0.21 (0.11) L/h/kg LBW
Vd/F normalized to LBW [1, 16]: 0.25 ± 0.09 L/kg LBW and 0.25 (0.09) L/kg LBW
AUC0-∞ corrected for LBW-normalized dose ([1]; obese, age 12–17 y, mean, SD): 6.82 ± 2.70 mcg*h/mL/1 mg/kg LBW and 6.82 (2.70) mcg*h/mL/1 mg/kg LBW
CL/F normalized to LBW ([1]; obese, age 12–17 y, mean, SD): 0.17 ± 0.06 L/h/kg LBW and 0.17 (0.06) L/h/kg LBW
Vd/F normalized to LBW ([1]; obese, age 12–17 y, mean, SD): 0.25 ± 0.07 L/kg LBW and 0.25 (0.07) L/kg LBW
AUC0-∞ corrected for TBW-normalized dose ([2]; age 6–11 y (n = 13)): 3.1 ± 1.4 mcg*h/mL/1 mg/kg TBW
CL/F normalized to TBW ([2]; age 6–11 y (n = 13)): 0.40 ± 0.22 L/h/kg TBW
Cmax corrected for TBW-normalized dose ([2]; age 6–11 y (n = 13)): 2.1 ± 1.1 mcg/mL/1 mg/kg TBW
Uncorrected AUC0-∞ ([2]; age 6–11 y (n = 13)): 3800 ± 1800 ng·h/mL
Vd/F normalized to TBW ([2]; age 6–11 y (n = 13)): 0.40 ± 0.27 L/kg TBW
t1/2 ([2]; age 6–11 y (n = 13)): 42 ± 12 min
AUC0-∞ corrected for TBW-normalized dose ([2]; age 12–17 y (n = 11)): 6.9 ± 3.4 mcg*h/mL/1 mg/kg TBW
CL/F normalized to TBW ([2]; age 12–17 y (n = 11)): 0.18 ± 0.08 L/h/kg TBW
Cmax corrected for TBW-normalized dose ([2]; age 12–17 y (n = 11)): 3.7 ± 1.8 mcg/mL/1 mg/kg TBW
Uncorrected AUC0-∞ ([2]; age 12–17 y (n = 11)): 4300 ± 3100 ng·h/mL
Uncorrected Cmax ([2]; age 12–17 y (n = 11)): 2200 ± 1400 ng/mL
Vd/F normalized to TBW ([2]; age 12–17 y (n = 11)): 0.21 ± 0.06 L/kg TBW
t1/2 ([2]; age 12–17 y (n = 11)): 54 ± 18 min
Study participants with AEs (Safety and tolerability; 7 of the 41 study participants, nine AEs, single oral dose): 17%
Serious AEs (Safety and tolerability; 41 participants, single oral dose, follow-up day 10–13): No serious AEs
Severity of AEs (Safety and tolerability; all AEs): mild
AEs considered related to study drug (Safety and tolerability; two AEs (headache and hiccups)): 5%
